{"source": "ChEMBL document CHEMBL4330069", "about": "“Boosting the efficacy of anti-MRSA β-lactam antibiotics via an easily accessible, non-cytotoxic and orally bioavailable FtsZ inhibitor” (Eur J Med Chem, 2019)", "key": {"Staphylococcus aureus [1]": {"test_system": "Staphylococcus aureus", "assay": "Synergistic antibacterial activity against multidrug-resistant Staphylococcus aureus isolate 1402 in presence of amoxicillin by broth microdilution assay", "assay_type": "functional", "summary_of_the_method": "(§1)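 Clinical MRSA isolate panel; compound and β-lactam tested alone and in combination by CLSI broth microdilution, compounds dissolved in DMSO, growth inhibition scored by eye, run in duplicate. FIC index = FIC(compound) + FIC(drug), each the MIC in combination divided by the MIC alone; an index ≤ 0.5 was called synergy.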"}, "Staphylococcus aureus [2]": {"test_system": "Staphylococcus aureus", "assay": "Synergistic antibacterial activity against multidrug-resistant Staphylococcus aureus isolate 200 in presence of meropenem by broth microdilution assay", "assay_type": "functional", "summary_of_the_method": "as §1"}, "Staphylococcus aureus [3]": {"test_system": "Staphylococcus aureus", "assay": "Synergistic antibacterial activity against multidrug-resistant Staphylococcus aureus isolate 1344 assessed as fractional Inhibitory concentration index in presence of cloxacillin by broth microdilution assay", "assay_type": "functional", "summary_of_the_method": "(§2)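 CLSI broth microdilution run on clinical MRSA isolates with each β-lactam alone, the test agent alone, and the two combined; agents dissolved in DMSO. Growth inhibition was read by eye. FIC index = FIC(compound) + FIC(β-lactam), where each FIC is the MIC in combination divided by the MIC alone. An index ≤0.5 was taken as synergy.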"}, "Staphylococcus aureus [4]": {"test_system": "Staphylococcus aureus", "assay": "Synergistic antibacterial activity against multidrug-resistant Staphylococcus aureus isolate 1449 in presence of methicillin by broth microdilution assay", "assay_type": "functional", "summary_of_the_method": "as §1"}, "[5]": {"assay": "AUC (0 to infinity) in Sprague-Dawley rat at 1 mg/kg, iv by UPLC-MS/MS analysis", "assay_type": "ADME, organism-based", "set-up": "dose 1 mg/kg, time infinity, route intravenous", "settings": "in vivo"}, "Staphylococcus aureus [6]": {"test_system": "Staphylococcus aureus", "assay": "Synergistic antibacterial activity against multidrug-resistant Staphylococcus aureus isolate 2901 in presence of methicillin by broth microdilution assay", "assay_type": "functional", "summary_of_the_method": "(§3)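 CLSI broth microdilution on clinical MRSA isolates. MICs were measured for the β-lactam alone, the test agent alone and the two combined. Compounds were dissolved in DMSO, and growth inhibition was scored by eye. FIC index is the sum, over both agents, of MIC in combination divided by MIC alone. An FIC index ≤0.5 was taken as synergy.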"}, "[7]": {"assay": "Oral bioavailability in Sprague-Dawley rat at 50 mg/kg by UPLC-MS/MS analysis", "assay_type": "ADME, organism-based", "settings": "in vivo", "summary_of_the_method": "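Male Sprague–Dawley rats (250-280 g) dosed IV at 1 mg/kg or by oral feeding at 50 mg/kg. Jugular blood taken from 5 to 420 min (IV) or 2 to 600 min (oral). Plasma proteins precipitated with methanol, then analysed by UPLC-MS/MS with positive ESI. Parameters from non-compartmental analysis.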"}, "Staphylococcus aureus [8]": {"test_system": "Staphylococcus aureus", "assay": "Synergistic antibacterial activity against multidrug-resistant Staphylococcus aureus isolate 2490 in presence of amoxicillin by broth microdilution assay", "assay_type": "functional", "summary_of_the_method": "as §1"}, "Staphylococcus aureus [9]": {"test_system": "Staphylococcus aureus", "assay": "Synergistic antibacterial activity against multidrug-resistant Staphylococcus aureus isolate 3267 in presence of meropenem by broth microdilution assay", "assay_type": "functional", "summary_of_the_method": "as §3"}, "Staphylococcus aureus [10]": {"test_system": "Staphylococcus aureus", "assay": "Synergistic antibacterial activity against multidrug-resistant Staphylococcus aureus isolate 2728 in presence of meropenem by broth microdilution assay", "assay_type": "functional", "summary_of_the_method": "as §3"}, "Staphylococcus aureus [11]": {"test_system": "Staphylococcus aureus", "assay": "Synergistic antibacterial activity against multidrug-resistant Staphylococcus aureus isolate 2973 assessed as fractional Inhibitory concentration index in presence of cloxacillin by broth microdilution assay", "assay_type": "functional"}, "Staphylococcus aureus [12]": {"test_system": "Staphylococcus aureus", "assay": "Synergistic antibacterial activity against multidrug-resistant Staphylococcus aureus isolate 3411 assessed as fractional Inhibitory concentration index in presence of amoxicillin by broth microdilution assay", "assay_type": "functional"}, "Escherichia coli": {"test_system": "Escherichia coli", "assay": "Antibacterial activity against Escherichia coli ATCC 25922 by broth microdilution assay", "assay_type": "functional", "summary_of_the_method": "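Broth microdilution per CLSI guidelines; compounds dissolved in DMSO; single agents tested; growth inhibition read by eye; run in duplicate (table footnote states at least triplicates).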"}, "Staphylococcus aureus [13]": {"test_system": "Staphylococcus aureus", "assay": "Synergistic antibacterial activity against multidrug-resistant Staphylococcus aureus isolate 200 in presence of methicillin by broth microdilution assay", "assay_type": "functional", "summary_of_the_method": "as §1"}, "Staphylococcus aureus [14]": {"test_system": "Staphylococcus aureus", "assay": "Synergistic antibacterial activity against multidrug-resistant Staphylococcus aureus isolate 1344 in presence of methicillin by broth microdilution assay", "assay_type": "functional", "summary_of_the_method": "as §1"}, "Staphylococcus aureus [15]": {"test_system": "Staphylococcus aureus", "assay": "Synergistic antibacterial activity against multidrug-resistant Staphylococcus aureus isolate 3589 assessed as fractional Inhibitory concentration index in presence of methicillin by broth microdilution assay", "assay_type": "functional"}, "Staphylococcus aureus [16]": {"test_system": "Staphylococcus aureus", "assay": "Synergistic antibacterial activity against multidrug-resistant Staphylococcus aureus isolate 231 in presence of methicillin by broth microdilution assay", "assay_type": "functional", "summary_of_the_method": "as §1"}, "Staphylococcus aureus [17]": {"test_system": "Staphylococcus aureus", "assay": "Synergistic antibacterial activity against multidrug-resistant Staphylococcus aureus isolate 1344 in presence of cloxacillin by broth microdilution assay", "assay_type": "functional", "summary_of_the_method": "as §1"}, "Staphylococcus aureus [18]": {"test_system": "Staphylococcus aureus", "assay": "Antibacterial activity against multidrug-resistant Staphylococcus aureus ATCC 43300 infected in BALB/C mouse assessed as mouse survival at 50 mg/kg, ip bid measured on day 4 post infection (reference value: 50%)", "assay_type": "functional"}, "Staphylococcus aureus [19]": {"test_system": "Staphylococcus aureus", "assay": "Synergistic antibacterial activity against multidrug-resistant Staphylococcus aureus isolate 1449 in presence of cefuroxime by broth microdilution assay", "assay_type": "functional", "summary_of_the_method": "as §1"}, "Staphylococcus aureus [20]": {"test_system": "Staphylococcus aureus", "assay": "Synergistic antibacterial activity against multidrug-resistant Staphylococcus aureus isolate 3580 in presence of meropenem by broth microdilution assay", "assay_type": "functional"}, "Staphylococcus aureus [21]": {"test_system": "Staphylococcus aureus", "assay": "Synergistic antibacterial activity against multidrug-resistant Staphylococcus aureus isolate 417 assessed as fractional Inhibitory concentration index in presence of cefuroxime by broth microdilution assay", "assay_type": "functional"}, "Staphylococcus aureus [22]": {"test_system": "Staphylococcus aureus", "assay": "Synergistic antibacterial activity against multidrug-resistant Staphylococcus aureus isolate 1136 in presence of cefuroxime by broth microdilution assay", "assay_type": "functional", "summary_of_the_method": "as §1"}, "Staphylococcus aureus [23]": {"test_system": "Staphylococcus aureus", "assay": "Synergistic antibacterial activity against multidrug-resistant Staphylococcus aureus isolate 757 in presence of cloxacillin by broth microdilution assay", "assay_type": "functional"}, "Staphylococcus aureus [24]": {"test_system": "Staphylococcus aureus", "assay": "Antibacterial activity against multidrug-resistant Staphylococcus aureus isolate 3580 by broth microdilution assay", "assay_type": "functional", "summary_of_the_method": "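Broth microdilution MIC per CLSI guidelines against clinical MRSA isolates, for β-lactams and test compound alone and in combination. Compounds were dissolved in DMSO. Growth was read by eye, in duplicate. FIC index = FIC(compound) + FIC(drug); synergy defined as FIC index ≤0.5.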"}, "Staphylococcus aureus [25]": {"test_system": "Staphylococcus aureus", "assay": "Synergistic antibacterial activity against multidrug-resistant Staphylococcus aureus isolate 2728 in presence of cefuroxime by broth microdilution assay", "assay_type": "functional", "summary_of_the_method": "as §3"}, "Staphylococcus aureus [26]": {"test_system": "Staphylococcus aureus", "assay": "Synergistic antibacterial activity against multidrug-resistant Staphylococcus aureus isolate 2901 in presence of meropenem by broth microdilution assay", "assay_type": "functional", "summary_of_the_method": "as §3"}, "Staphylococcus aureus [27]": {"test_system": "Staphylococcus aureus", "assay": "Synergistic antibacterial activity against multidrug-resistant Staphylococcus aureus isolate 1136 assessed as fractional Inhibitory concentration index in presence of cloxacillin by broth microdilution assay", "assay_type": "functional", "summary_of_the_method": "as §2"}, "Staphylococcus aureus [28]": {"test_system": "Staphylococcus aureus", "assay": "Synergistic antibacterial activity against multidrug-resistant Staphylococcus aureus isolate 2728 assessed as fractional Inhibitory concentration index in presence of cloxacillin by broth microdilution assay", "assay_type": "functional"}, "Staphylococcus aureus [29]": {"test_system": "Staphylococcus aureus", "assay": "Synergistic antibacterial activity against multidrug-resistant Staphylococcus aureus isolate 2728 assessed as fractional Inhibitory concentration index in presence of amoxicillin by broth microdilution assay", "assay_type": "functional"}, "Staphylococcus aureus [30]": {"test_system": "Staphylococcus aureus", "assay": "Synergistic antibacterial activity against multidrug-resistant Staphylococcus aureus isolate 1136 in presence of meropenem by broth microdilution assay", "assay_type": "functional", "summary_of_the_method": "as §1"}, "Staphylococcus aureus [31]": {"test_system": "Staphylococcus aureus", "assay": "Synergistic antibacterial activity against multidrug-resistant Staphylococcus aureus isolate 2973 assessed as fractional Inhibitory concentration index in presence of cefuroxime by broth microdilution assay", "assay_type": "functional"}, "Staphylococcus aureus [32]": {"test_system": "Staphylococcus aureus", "assay": "Synergistic antibacterial activity against multidrug-resistant Staphylococcus aureus isolate 3580 assessed as fractional Inhibitory concentration index in presence of amoxicillin by broth microdilution assay", "assay_type": "functional"}, "Staphylococcus aureus [33]": {"test_system": "Staphylococcus aureus", "assay": "Synergistic antibacterial activity against multidrug-resistant Staphylococcus aureus isolate 256 assessed as fractional Inhibitory concentration index in presence of cloxacillin by broth microdilution assay", "assay_type": "functional"}, "Staphylococcus aureus [34]": {"test_system": "Staphylococcus aureus", "assay": "Synergistic antibacterial activity against multidrug-resistant Staphylococcus aureus isolate 3589 in presence of cloxacillin by broth microdilution assay", "assay_type": "functional"}}}
{"smiles": "CCCCCCCCCNc1ccc(F)c(C(N)=O)c1F", "values": [{"measurement": "MIC", "setting": "Staphylococcus aureus [1]", "value": 4, "unit": "µg/mL"}, {"measurement": "MIC", "setting": "Staphylococcus aureus [2]", "value": 8, "unit": "µg/mL"}, {"measurement": "fractional inhibitory concentration index (FICI)", "setting": "Staphylococcus aureus [3]", "value": 0.1}, {"measurement": "MIC", "setting": "Staphylococcus aureus [4]", "value": 2, "unit": "µg/mL"}, {"measurement": "AUC(0-inf)", "setting": "[5]", "value": 1600, "unit": "ng·h/mL"}, {"measurement": "MIC", "setting": "Staphylococcus aureus [6]", "value": 2, "unit": "µg/mL"}, {"measurement": "bioavailability", "setting": "[7]", "value": 13, "unit": "%"}, {"measurement": "MIC", "setting": "Staphylococcus aureus [8]", "value": 8, "unit": "µg/mL"}, {"measurement": "MIC", "setting": "Staphylococcus aureus [9]", "value": 8, "unit": "µg/mL"}, {"measurement": "MIC", "setting": "Staphylococcus aureus [10]", "value": 4, "unit": "µg/mL"}, {"measurement": "fractional inhibitory concentration index (FICI)", "setting": "Staphylococcus aureus [11]", "value": 0.1}, {"measurement": "fractional inhibitory concentration index (FICI)", "setting": "Staphylococcus aureus [12]", "value": 2}, {"measurement": "MIC", "setting": "Escherichia coli", "value": "> 64", "unit": "µg/mL"}, {"measurement": "MIC", "setting": "Staphylococcus aureus [13]", "value": 4, "unit": "µg/mL"}, {"measurement": "MIC", "setting": "Staphylococcus aureus [14]", "value": 4, "unit": "µg/mL"}, {"measurement": "fractional inhibitory concentration index (FICI)", "setting": "Staphylococcus aureus [15]", "value": 0.5}, {"measurement": "MIC", "setting": "Staphylococcus aureus [16]", "value": 4, "unit": "µg/mL"}, {"measurement": "MIC", "setting": "Staphylococcus aureus [17]", "value": 1, "unit": "µg/mL"}, {"measurement": "Activity", "setting": "Staphylococcus aureus [18]", "value": 40, "unit": "%"}, {"measurement": "MIC", "setting": "Staphylococcus aureus [19]", "value": 2, "unit": "µg/mL"}, {"measurement": "MIC", "setting": "Staphylococcus aureus [20]", "value": 8, "unit": "µg/mL"}, {"measurement": "fractional inhibitory concentration index (FICI)", "setting": "Staphylococcus aureus [21]", "value": 0.1}, {"measurement": "MIC", "setting": "Staphylococcus aureus [22]", "value": 2, "unit": "µg/mL"}, {"measurement": "MIC", "setting": "Staphylococcus aureus [23]", "value": 1, "unit": "µg/mL"}, {"measurement": "MIC", "setting": "Staphylococcus aureus [24]", "value": 32, "unit": "µg/mL"}, {"measurement": "MIC", "setting": "Staphylococcus aureus [25]", "value": 2, "unit": "µg/mL"}, {"measurement": "MIC", "setting": "Staphylococcus aureus [26]", "value": 4, "unit": "µg/mL"}, {"measurement": "fractional inhibitory concentration index (FICI)", "setting": "Staphylococcus aureus [27]", "value": 0.4}, {"measurement": "fractional inhibitory concentration index (FICI)", "setting": "Staphylococcus aureus [28]", "value": 1}, {"measurement": "fractional inhibitory concentration index (FICI)", "setting": "Staphylococcus aureus [29]", "value": 0.1}, {"measurement": "MIC", "setting": "Staphylococcus aureus [30]", "value": 8, "unit": "µg/mL"}, {"measurement": "fractional inhibitory concentration index (FICI)", "setting": "Staphylococcus aureus [31]", "value": 0.5}, {"measurement": "fractional inhibitory concentration index (FICI)", "setting": "Staphylococcus aureus [32]", "value": 0.3}, {"measurement": "fractional inhibitory concentration index (FICI)", "setting": "Staphylococcus aureus [33]", "value": 0.1}, {"measurement": "MIC", "setting": "Staphylococcus aureus [34]", "value": 2, "unit": "µg/mL"}]}
